Experiments:
Assay type in all cases: cell-based
[1] = target: Sodium-dependent dopamine transporter (Homo sapiens, UniProt Q01959); test: In vitro displacement of [3H]GBR-12935 from human dopamine transporter expressed in HEK293 cells
How it was run: (§1)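 Competitive binding using cloned human transporters expressed in HEK-293 cells. NET was labelled with [³H]nisoxetine and DAT with [³H]GBR12935, following a previously published procedure.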

[2] = target: Sodium-dependent serotonin transporter (Homo sapiens, UniProt P31645); test: In vitro displacement of [3H]paroxetine from human serotonin transporter expressed in HEK293 cells
Sequence of Sodium-dependent serotonin transporter (P31645 whole entry): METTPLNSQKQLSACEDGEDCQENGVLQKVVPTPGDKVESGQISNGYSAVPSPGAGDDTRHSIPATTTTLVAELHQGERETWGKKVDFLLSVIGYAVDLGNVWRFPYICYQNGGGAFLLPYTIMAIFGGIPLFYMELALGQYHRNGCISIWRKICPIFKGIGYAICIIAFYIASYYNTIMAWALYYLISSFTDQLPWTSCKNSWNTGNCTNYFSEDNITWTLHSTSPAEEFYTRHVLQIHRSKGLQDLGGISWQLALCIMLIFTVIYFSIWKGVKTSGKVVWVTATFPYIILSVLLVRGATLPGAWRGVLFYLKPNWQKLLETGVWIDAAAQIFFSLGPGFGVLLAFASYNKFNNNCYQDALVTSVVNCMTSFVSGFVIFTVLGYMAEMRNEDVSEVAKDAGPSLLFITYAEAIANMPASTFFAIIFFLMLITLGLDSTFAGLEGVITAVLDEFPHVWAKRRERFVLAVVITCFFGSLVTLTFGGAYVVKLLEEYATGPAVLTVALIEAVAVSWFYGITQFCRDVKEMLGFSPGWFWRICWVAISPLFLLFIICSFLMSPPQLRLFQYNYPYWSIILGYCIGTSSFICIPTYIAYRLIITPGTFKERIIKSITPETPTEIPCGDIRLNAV

[3] = target: Sodium-dependent noradrenaline transporter (Homo sapiens, UniProt P23975); test: In vitro displacement of [3H]nisoxetine from human norepinephrine transporter expressed in HEK293 cells; how it was run: as §1
Sequence of Sodium-dependent noradrenaline transporter (P23975 whole entry): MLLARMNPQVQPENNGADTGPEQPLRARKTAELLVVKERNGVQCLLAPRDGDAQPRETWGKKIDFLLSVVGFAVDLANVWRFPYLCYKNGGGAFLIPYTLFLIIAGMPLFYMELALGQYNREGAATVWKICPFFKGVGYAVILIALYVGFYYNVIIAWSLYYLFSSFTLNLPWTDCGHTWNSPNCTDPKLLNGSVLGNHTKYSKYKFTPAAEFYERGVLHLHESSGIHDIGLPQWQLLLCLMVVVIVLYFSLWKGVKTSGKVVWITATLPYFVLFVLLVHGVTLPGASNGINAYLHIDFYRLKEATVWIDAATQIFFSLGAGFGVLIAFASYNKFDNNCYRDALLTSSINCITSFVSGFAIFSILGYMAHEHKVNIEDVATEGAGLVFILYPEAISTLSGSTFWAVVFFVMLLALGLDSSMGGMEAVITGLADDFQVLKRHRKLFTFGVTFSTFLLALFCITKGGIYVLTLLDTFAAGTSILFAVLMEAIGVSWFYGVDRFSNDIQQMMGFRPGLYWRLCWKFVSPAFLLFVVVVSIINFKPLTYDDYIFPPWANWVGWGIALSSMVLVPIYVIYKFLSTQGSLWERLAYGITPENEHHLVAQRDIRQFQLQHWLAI

Sequence of Sodium-dependent dopamine transporter (Q01959 whole entry): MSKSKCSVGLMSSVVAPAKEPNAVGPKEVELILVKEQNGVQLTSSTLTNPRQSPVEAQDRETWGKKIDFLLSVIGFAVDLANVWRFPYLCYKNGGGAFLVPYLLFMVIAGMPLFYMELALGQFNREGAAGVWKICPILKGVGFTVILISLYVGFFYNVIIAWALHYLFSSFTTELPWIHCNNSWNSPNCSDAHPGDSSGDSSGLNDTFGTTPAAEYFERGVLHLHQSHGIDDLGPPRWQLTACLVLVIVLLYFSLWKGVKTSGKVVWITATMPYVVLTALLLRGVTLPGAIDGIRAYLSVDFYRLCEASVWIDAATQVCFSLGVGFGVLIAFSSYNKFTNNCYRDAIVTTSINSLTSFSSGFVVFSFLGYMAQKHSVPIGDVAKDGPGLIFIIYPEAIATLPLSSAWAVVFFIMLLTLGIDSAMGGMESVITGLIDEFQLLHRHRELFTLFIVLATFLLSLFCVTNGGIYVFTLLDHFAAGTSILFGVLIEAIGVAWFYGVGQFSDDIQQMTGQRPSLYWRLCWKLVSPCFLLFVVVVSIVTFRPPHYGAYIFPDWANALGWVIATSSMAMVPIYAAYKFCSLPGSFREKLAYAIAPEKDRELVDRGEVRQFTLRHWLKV

Compound Cc1ccc(Sc2ccccc2CNCCCF)c(N)c1 has a Ki [1] of over 10 µM, a Ki [2] of 0.518 µM and a Ki [3] of 4.33 µM.
CN(C)Cc1ccccc1Sc1ccc(CO)cc1N was tested, and the Ki [1] was 3.61 µM, the Ki [2] was 0.0008 µM and the Ki [3] was 0.787 µM.
For Cc1ccc(Sc2ccccc2CN)c(N)c1, the Ki [1] was 5.3 µM, the Ki [2] was 0.03 µM and the Ki [3] was 4.44 µM.
